Experimental data reported in ChEMBL document CHEMBL1142382, “Synthesis and biological activity of a 3,4,5-trimethoxybenzoyl ester analogue of epicatechin-3-gallate” (J Med Chem, 2008).
Calls of active or inactive are those of the source. The rule behind the calls is not given here.

Assays:
[1] = target: T1, Dihydrofolate reductase (Homo sapiens) (UniProt P00374); assay: Inhibition of human recombinant DHFR at 100 uM
T1 sequence (whole entry): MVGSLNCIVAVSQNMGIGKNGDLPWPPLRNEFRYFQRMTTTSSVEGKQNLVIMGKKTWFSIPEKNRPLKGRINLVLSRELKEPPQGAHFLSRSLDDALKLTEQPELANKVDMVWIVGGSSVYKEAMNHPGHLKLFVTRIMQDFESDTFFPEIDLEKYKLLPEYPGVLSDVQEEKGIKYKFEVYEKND
Summary of the method: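 Recombinant human DHFR activity at 25 °C followed as drop in NADPH/DHF absorbance at 340 nm in Mes 0.025 M, sodium acetate 0.025 M, Tris 0.05 M, NaCl 0.1 M, pH 7.4, with 1 mM ascorbic acid; reaction started with enzyme; compounds at 100 μM; activity relative to no-compound control, mean of five experiments.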

[2] = Antioxidant activity assessed as ABTS radical scavenging activity; assay type: functional
Summary of the method: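 ABTS radical cation generated from ABTS (150 μM) with H2O2 (75 μM) and HRP (0.25 μM) in citrate-phosphate pH 4.5, diluted in 5 mM PBS pH 7.4 to A734 0.70, pre-warmed 30 °C. Compounds in PBS (50 μM stock) at four concentrations within the Trolox dose-response range, triplicates; A734 read 1 min after mixing; TEAC derived from Trolox curve.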

[3] = Stability in human HT29 cells assessed as half life; assay type: ADME, cell-based; settings: HT-29 cells
[4] = target: T1, Dihydrofolate reductase (Homo sapiens); assay: Dissociation constant for binding to free human recombinant DHFR by fluorescence titration
Caco-2 [5] = assay: Growth inhibition of human Caco-2 cells at 25 uM after 6 days; assay type: functional, cell-based
Summary of the method: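 Caco-2 cells treated 6 days with 25 μM compound; MTT viability expressed as percent of untreated control (100%); mean of three independent experiments ± SD.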

[6] = Prooxidant activity assessed as enhancement of NADPH oxidation at 50 uM; assay type: functional
Summary of the method: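 Rate of NADPH (0.1 mM) oxidation measured with 50 μM catechin in sodium-phosphate buffer, pH 7.4, 37 °C. Read-out is the fall in NADPH absorbance at 340 nm. Runs were done with and without bovine liver SOD at 10 μg/mL.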

SK-MEL-28 [7] = assay: Down regulation of thymidylate synthase mRNA expression in human SkMel28 cells at 20 uM after 24 hrs; assay type: functional, cell-based
Summary of the method: (§1)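 SkMel-28 cells treated and mRNA quantified by SYBR Green real-time PCR (95 °C 15 min; 40-50 cycles 94 °C 30 s, 55 °C 30 s, 72 °C 1 min), triplicate reactions, at least two independent experiments; melting-curve specificity check; expression relative to normal human epidermal melanocytes.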

SK-MEL-28 [8] = assay: Antiproliferative activity against human SkMel28 cells after 6 days by MTT assay; assay type: functional, cell-based; settings: SK-MEL-28, 144 h
Summary of the method: (§2)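 ATCC lines kept in medium with 10% FCS and antibiotics; plated at 1000 cells/well, grown to 50-60% confluence, then exposed for 6 days. Viability by MTT, formazan read at 570 nm; IC50 derived.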

MCF7 = assay: Antiproliferative activity against human MCF7 cells after 6 days by MTT assay; assay type: functional, cell-based; settings: MCF7, 144 h; summary of the method: as §2
SK-MEL-28 [9] = assay: Growth inhibition of human SkMel28 cells at 20 uM after 6 days; assay type: functional, cell-based
Caco-2 [10] = assay: Antiproliferative activity against human Caco-2 cells after 6 days by MTT assay; assay type: functional, cell-based; settings: Caco-2, 144 h; summary of the method: as §2
SK-MEL-28 [11] = assay: Down regulation of methyltetrahydrofolate reductase mRNA expression in human SkMel28 cells at 20 uM after 24 hrs; assay type: functional, cell-based; summary of the method: as §1
[12] = Antiproliferative activity against human H1264 cells after 6 days by MTT assay; assay type: functional, cell-based; settings: H1264, 144 h; summary of the method: as §2
SK-MEL-28 [13] = assay: Down regulation of DHFR mRNA expression in human SkMel28 cells at 20 uM after 24 hrs; assay type: functional, cell-based; summary of the method: as §1

Molecule	Activity [1]	Activity [2] [mM]	Kd [4] [µM]	Activity (Caco-2 [5])	Activity [6]	other results
Oc1cc(O)c2c(c1)O[C@H](c1ccc(O)c(O)c1)[C@H](O)C2	inactive	–	–	–	–	–
VITAMIN E	–	1	–	–	–	–
O=C(O[C@@H]1Cc2c(O)cc(O)cc2O[C@@H]1c1cc(O)c(O)c(O)c1)c1cc(O)c(O)c(O)c1 [EPIGALOCATECHIN GALLATE]	–	4.8	0.92	Active	Active	half-life [3]: < 120 min
O=C(O[C@@H]1Cc2c(O)cc(O)cc2O[C@@H]1c1ccc(O)c(O)c1)c1cc(O)c(O)c(O)c1	–	4.9	1.78	Active	–	–
COc1cc(C(=O)O[C@@H]2Cc3c(O)cc(O)cc3O[C@@H]2c2ccc(O)c(O)c2)cc(OC)c1OC	–	1.9	2.1	Active	–	Activity (SK-MEL-28 [7]): Active; IC50 (SK-MEL-28 [8]): 2900 nM; IC50 (MCF7): 80 µM; Activity (SK-MEL-28 [9]): Active; IC50 (Caco-2 [10]): 33 µM; Activity (SK-MEL-28 [11]): Active; IC50 [12]: 18 µM; Activity (SK-MEL-28 [13]): Active
Oc1cc(O)c2c(c1)O[C@H](c1cc(O)c(O)c(O)c1)[C@H](O)C2	inactive	–	–	–	Active	–
